From ChEMBL document CHEMBL1156853, “Structure-function relationships and crystal structures of the vitamin D receptor bound 2 alpha-methyl-(20S,23S)- and 2 alpha-methyl-(20S,23R)-epoxymethano-1 alpha,25-dihydroxyvitamin D3” (J Med Chem, 2010)
Calls of active or inactive are those of the source. The calls are words filed in the database; no cut-off is given here.

Assays:
[1] = molecular target: T1, Vitamin D3 receptor (Homo sapiens) (UniProt P11473); assay: Binding affinity to human VDR ligand binding domain assessed as SRC1 peptide binding dissociation constant by fluorescence anisotrophy relative to 1-alpha,25(OH)(2)D(3)
T1 sequence (whole entry): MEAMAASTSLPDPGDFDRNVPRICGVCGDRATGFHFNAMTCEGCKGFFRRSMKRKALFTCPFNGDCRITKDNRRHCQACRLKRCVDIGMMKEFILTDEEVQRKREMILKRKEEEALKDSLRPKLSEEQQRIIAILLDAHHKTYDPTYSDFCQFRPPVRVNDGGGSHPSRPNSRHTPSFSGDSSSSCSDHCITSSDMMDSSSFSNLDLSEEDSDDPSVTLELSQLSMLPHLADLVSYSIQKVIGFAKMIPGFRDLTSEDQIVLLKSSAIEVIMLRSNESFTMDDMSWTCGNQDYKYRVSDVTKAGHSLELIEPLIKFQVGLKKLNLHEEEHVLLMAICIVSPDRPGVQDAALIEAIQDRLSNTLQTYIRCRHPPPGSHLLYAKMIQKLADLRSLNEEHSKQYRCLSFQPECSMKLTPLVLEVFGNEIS
Method in brief: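 Steady-state fluorescence anisotropy at 20 °C. Kd obtained from anisotropy values of free peptide, peptide at each protein concentration and plateau. Representative of three experiments.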

[2] = system: HL-60; assay: Antiproliferative activity against human HL60 cells after 96 hrs; format: functional, cell-based
Method in brief: (§1)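 HL60 cells grown in RPMI with 10% fetal calf serum at 37 °C without CO2. Plated at 4 × 10^5 cells/mL and exposed 96 h to various ligand concentrations, with 0.7% ethanol as control. Cells then counted; mean ± SEM.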

[3] = system: HL-60; assay: Induction of cell differentiation in human HL60 cells assessed as CD11c and CD14 expression after 96 hrs; format: functional, cell-based
Method in brief: (§2)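 HL60 cells plated at 4 × 10^5 cells/mL in RPMI/10% FCS at 37 °C and treated 96 h, with 0.7% ethanol control. Stained with PE-anti-CD11c and FITC-anti-CD14, and Topro-3 added to exclude dead cells. Flow cytometry counted the CD11c/CD14 double-positive subpopulation. Representative of three experiments.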

[4] = system: HL-60; assay: Antiproliferative activity against human HL60 cells at 0.1 nM after 96 hrs; format: functional, cell-based; method in brief: as §1
[5] = system: HL-60; assay: Induction of cell differentiation in human HL60 cells assessed as CD11c and CD14 expression at 0.1 nM after 96 hrs relative to untreated control; format: functional; method in brief: as §2
[6] = system: Mus musculus; assay: Toxicity in C57BL/6J mouse assessed as increase in serum calcium level at 0.1 ug/kg, ip administered every 2 days for 3 weeks; format: organism-based; settings: in vivo, 0.0001 mg/kg
Method in brief: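 Male C57BL/6J mice, 6-7 weeks old, 6-7 per group. Ligand in sesame oil given ip at 0.1 μg/kg every second day for 3 weeks; vehicle controls received sesame oil. Serum calcium measured weekly after a 3 h fast, by clinical analyzer kit. Mean ± SEM.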

[7] = molecular target: T1, Vitamin D3 receptor (Homo sapiens); assay: Agonist activity at GAL4 tagged human VDR ligand binding domain expressed in MCF7 cells assessed as receptor transactivation at 0.1 nM by luciferase reporter gene assay relative to (20S,23S)-epoxymethano-1 alpha,25-dihydroxyvitamin D(3); format: cell-based
Method in brief: (§3)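 Gal4 DBD fused to human VDR LBD (90-427). MCF-7 cells seeded at 10^5 per well and grown overnight in phenol red-free DMEM with 10% charcoal-treated FCS and insulin. Transfected (jetPEI) with Gal4-VDR, ptk-LUC reporter and β-galactosidase plasmid. Ligand or solvent added 10 h later in phenol red-free DMEM/10% FCS. Luciferase read 24 h after stimulation and normalized to β-galactosidase. Triplicates, at least three experiments.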

[8] = molecular target: T1, Vitamin D3 receptor (Homo sapiens); assay: Agonist activity at GAL4 tagged human VDR ligand binding domain expressed in MCF7 cells assessed as receptor transactivation at 0.1 nM by luciferase reporter gene assay relative to 1-alpha,25(OH)(2)D(3); format: cell-based; method in brief: as §3
[9] = molecular target: T1, Vitamin D3 receptor (Homo sapiens); assay: Agonist activity at GAL4 tagged human VDR ligand binding domain expressed in MCF7 cells assessed as receptor transactivation at 5 nM by luciferase reporter gene assay relative to 1-alpha,25(OH)(2)D(3); format: cell-based; method in brief: as §3
[10] = molecular target: T1, Vitamin D3 receptor (Homo sapiens); assay: Agonist activity at GAL4 tagged human VDR ligand binding domain expressed in MCF7 cells assessed as receptor transactivation at 0.1 nM by luciferase reporter gene assay relative to 2alpha-methyl-(20S,23S)-epoxymethano-1 alpha,25-dihydroxyvitamin D(3); format: cell-based; method in brief: as §3
[11] = molecular target: T1, Vitamin D3 receptor (Homo sapiens); assay: Agonist activity at GAL4 tagged human VDR ligand binding domain expressed in MCF7 cells assessed as receptor transactivation at 1 nM by luciferase reporter gene assay relative to 2alpha-methyl-(20S,23S)-epoxymethano-1 alpha,25-dihydroxyvitamin D(3); format: cell-based; method in brief: as §3
[12] = molecular target: T1, Vitamin D3 receptor (Homo sapiens); assay: Agonist activity at GAL4 tagged human VDR ligand binding domain expressed in MCF7 cells assessed as receptor transactivation at 5 nM by luciferase reporter gene assay relative to 2alpha-methyl-(20S,23S)-epoxymethano-1 alpha,25-dihydroxyvitamin D(3); format: cell-based; method in brief: as §3

SMILES	fold change (FC) [1]	Activity [2]	Activity [3]	Activity [4]	Activity [5]	Activity [6]	fold change (FC) [7]	fold change (FC) [8]	Activity [9]	fold change (FC) [5]	Activity [10]	Activity [11]	Activity [12]
C=C1/C(=C\C=C2/CCC[C@]3(C)[C@@H]([C@@H]4C[C@H](CC(C)(C)O)CO4)CC[C@@H]23)C[C@@H](O)[C@H](C)[C@@H]1O	3.2	Dose-dependent effect	Dose-dependent effect	inactive	inactive	Non-toxic							
C=C1/C(=C\C=C2/CCC[C@]3(C)[C@@H]([C@@H]4C[C@H](CC(C)(C)O)CO4)CC[C@@H]23)C[C@@H](O)C[C@@H]1O	1.7	Dose-dependent effect	Dose-dependent effect	inactive	inactive								
C=C1/C(=C\C=C2/CCC[C@]3(C)[C@@H]([C@@H]4C[C@@H](CC(C)(C)O)CO4)CC[C@@H]23)C[C@@H](O)[C@H](C)[C@@H]1O	1.3			Active	Active	Toxic	3.8	13	Active	10			
C=C1/C(=C\C=C2/CCC[C@]3(C)[C@@H]([C@H](C)CCCC(C)(C)O)CC[C@@H]23)C[C@@H](O)C[C@@H]1O				inactive	inactive								
C=C1/C(=C\C=C2/CCC[C@]3(C)[C@@H]([C@@H]4C[C@@H](CC(C)(C)O)CO4)CC[C@@H]23)C[C@@H](O)C[C@@H]1O	0.9			inactive	inactive	Toxic					26%	42%	73%
